Test results: publication PMC9884082 (Journal of Medicinal Chemistry, 2023)

Assays:
HT-29 monolayer culture = experiment: Cell proliferation; type: cell-based, human; conditions: MTT, 60-72 h
Outline: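 HT-29 cells kept as monolayers in DMEM:F-12 with 10% FBS and 1% penicillin/streptomycin, passaged before 70% confluence. About 2.5 × 10³ cells/well were incubated overnight (37 °C, 5% CO₂), then exposed to test compound for 60–72 h. MTT (5 mg/mL stock in PBS) was added for 2–3 h and crystals dissolved in DMSO. A590 was read and growth expressed as percent of vehicle; ≥3 replicates.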

[1] = tested on: pooled normal human plasma; experiment: Human plasma clotting time; type: biochemical; conditions: ∼34 to ∼68 s
Outline: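 APTT was run in a fibrometer by one-stage recalcification. Test compound was mixed with citrated pooled normal human plasma and prewarmed APTT reagent (ellagic acid). After 4 min at 37 °C, clotting was started with prewarmed 25 mM CaCl₂ and time to clot recorded. A quadratic trend line fitted to the data gave the concentration doubling clotting time.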

[2] = Mouse tail bleeding study; type: in vivo, wild-type ICR mice; conditions: IV; NSGMs 1–100 mg/kg, enoxaparin 224 μg/kg
[3] = tested on: CD133+/CXCR4+ (Dual Hi) HT-29 xenografts; experiment: Dual Hi HT-29 xenograft after FUOX enrichment, IP G5C or FUOX; type: in vivo, NCr nude mice; conditions: G5C 100 mg/kg IP; FUOX IP weekly
Outline: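 1 × 10⁵ FACS-sorted CD133⁺/CXCR4⁺ HT-29 cells were injected subcutaneously into NCr nude mice. Palpable tumors were enriched in vivo with 25 mg/kg 5-fluorouracil plus 2 mg/kg oxaliplatin IP weekly for 3 weeks. Mice were then randomized to vehicle, the same regimen continued, or test compound 100 mg/kg IP three times/week (14 doses). Tumors (n = 2/group) were dissociated into single cells and 1–3° spheroids (50–150 μm) counted in low-adhesion EGF/FGF stem cell medium.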

[4] = Preliminary half-life experiments; type: in vivo; conditions: data not shown

concentration required for 2-fold increase in APTT [1]: ~200 µM | increase in half-life over G2.2 [4]: ~50%
SMILES: CC(C)CCC[C@@H](C)[C@H]1CC[C@H]2[C@@H]3CC=C4C[C@@H](OCCCCCOc5cc(-c6oc7cc(OS(=O)(=O)[O-])cc(OCCCOc8cc(OS(=O)(=O)[O-])cc9oc(-c%10ccc(OS(=O)(=O)[O-])c(OS(=O)(=O)[O-])c%10)c(OS(=O)(=O)[O-])c(=O)c89)c7c(=O)c6OS(=O)(=O)[O-])ccc5OS(=O)(=O)[O-])CC[C@]4(C)[C@H]3CC[C@]12C.[Na+].[Na+].[Na+].[Na+].[Na+].[Na+].[Na+] [G5C, Sodium 4-(5-(3-((2-(3-((5-(((8S,9S,10R,13R,14S,17R)-10,13-Dimethyl-17-((R)-6-methylheptan-2-yl)-2,3,4,7,8,9,10,11,12,13,14,15,16,17-tetradecahydro-1H-cyclopenta[a]phenanthren-3-yl)oxy)pentyl)oxy)-4-(sulfonatooxy)phenyl)-4-oxo-3,7-bis(sulfonatooxy)-4H-chromen-5-yl)oxy)propoxy)-4-oxo-3,7-bis(sulfonatooxy)-4H-chromen-2-yl)-1,2-phenylene Bis(sulfate)]
cytotoxicity under monolayer conditions (HT-29 monolayer culture): essentially benign toward monolayer cancer cell culture even at ∼400 μM | blood loss, tail bleeding [2]: did not exhibit much tail bleeding phenotype | ex vivo 3° spheroid growth from xenograft cells [3]: maintain inhibition
